Reference: ChEMBL document CHEMBL2150999, “Design, synthesis and biological evaluation of benzo[e][1,2,4]triazin-7(1H)-one and [1,2,4]-triazino[5,6,1-jk]carbazol-6-one derivatives as dual inhibitors of beta-amyloid aggregation and acetyl/butyryl cholinesterase” (Eur J Med Chem, 2012)
In brackets after ≈: the same amount, converted by molar mass. Activity calls are given as the source filed them. No cut-off for these calls is given here.

Key:
[1] = molecular target: Acetylcholinesterase (Electrophorus electricus) (UniProt O42275); assay: Inhibition of electric eel AChE using acetylthiocholine iodide as substrate at 10 uM after 20 mins by Ellman's method
Sequence of Acetylcholinesterase (Electrophorus electricus) (O42275 24-633 limits assumed): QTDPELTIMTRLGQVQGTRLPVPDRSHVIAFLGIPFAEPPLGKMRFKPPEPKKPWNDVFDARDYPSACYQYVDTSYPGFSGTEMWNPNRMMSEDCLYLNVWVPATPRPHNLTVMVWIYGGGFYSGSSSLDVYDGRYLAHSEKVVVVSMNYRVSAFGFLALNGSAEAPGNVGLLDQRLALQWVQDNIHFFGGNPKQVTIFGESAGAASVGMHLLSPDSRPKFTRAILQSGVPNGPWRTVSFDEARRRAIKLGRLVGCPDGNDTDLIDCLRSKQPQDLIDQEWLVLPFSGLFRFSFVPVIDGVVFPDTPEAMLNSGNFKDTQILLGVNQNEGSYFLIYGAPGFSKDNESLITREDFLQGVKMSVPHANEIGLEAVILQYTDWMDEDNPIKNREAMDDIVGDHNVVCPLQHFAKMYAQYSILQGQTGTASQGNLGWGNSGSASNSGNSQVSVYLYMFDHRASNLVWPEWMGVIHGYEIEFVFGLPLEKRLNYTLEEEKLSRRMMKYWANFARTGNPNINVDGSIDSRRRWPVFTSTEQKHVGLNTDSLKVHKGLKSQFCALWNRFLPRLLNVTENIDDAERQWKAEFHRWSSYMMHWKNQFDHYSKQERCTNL

Cholinesterase = Cholinesterase (Equus caballus, UniProt P81908); assay: Inhibition of equine serum BChE using butyrylthiocholine iodide as substrate after 20 mins by Ellman's method
Sequence of Cholinesterase (P81908 whole entry): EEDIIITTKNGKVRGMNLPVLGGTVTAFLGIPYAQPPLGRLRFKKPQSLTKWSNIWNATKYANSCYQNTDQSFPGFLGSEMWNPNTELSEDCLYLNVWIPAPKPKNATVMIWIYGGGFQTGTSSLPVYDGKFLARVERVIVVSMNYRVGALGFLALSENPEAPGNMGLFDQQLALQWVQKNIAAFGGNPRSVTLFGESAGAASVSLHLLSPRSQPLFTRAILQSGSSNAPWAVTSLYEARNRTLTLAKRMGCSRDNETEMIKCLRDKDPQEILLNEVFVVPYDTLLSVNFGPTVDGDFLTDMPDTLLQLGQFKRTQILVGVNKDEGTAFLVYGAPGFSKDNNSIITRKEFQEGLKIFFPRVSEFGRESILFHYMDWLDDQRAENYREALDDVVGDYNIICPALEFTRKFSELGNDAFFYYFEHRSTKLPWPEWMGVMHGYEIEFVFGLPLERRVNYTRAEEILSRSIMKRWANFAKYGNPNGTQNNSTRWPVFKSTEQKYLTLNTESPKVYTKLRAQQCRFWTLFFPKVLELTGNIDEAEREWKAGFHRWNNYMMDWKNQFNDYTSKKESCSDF
Summary of the method: (§1)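 Enzyme (eel AChE 463 U/mg or equine serum BChE 13 U/mg) in 0.1 M phosphate buffer pH 8.0 with DTNB, preincubated with inhibitor 20 min at 25 °C. Then acetylthiocholine or butyrylthiocholine iodide added; absorbance rise at 412 nm read 5.0 min at 25 °C. DMSO below 1%. IC50 from nonlinear regression of response/log(concentration), six to seven concentrations, 1×10^-8 to 1×10^-4 M. Means of three independent experiments.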

[2] = Inhibition of HFIP-induced amyloid beta (1-40) aggregation after 2 hrs by thioflavin T fluorescence method
Summary of the method: (§2)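 Pre-monomerized Aβ1-40 (HFIP-dissolved, lyophilized) at 30 µM in PBS (0.01 M, NaCl 0.1 M, pH 7.4) with 2% HFIP and 10% DMSO, coincubated with compound in triplicate at 25 °C for 2 h. Sample mixed with 25 µM ThT in 0.025 M phosphate pH 6.0; excitation 440 nm, emission 485 nm. Peptide-free blanks subtracted; % inhibition versus control. Primary screen at 100 µM. IC50 from 5–7 concentrations (200–0.01 µM) tested in duplicate, three independent experiments.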

[3] = Inhibition of HFIP-induced amyloid beta (1-40) aggregation at 100 uM after 2 hrs by thioflavin T fluorescence method; summary of the method: as §2
[4] = molecular target: Cholinesterase (Equus caballus) (UniProt P81908); assay: Inhibition of equine serum BChE using butyrylthiocholine iodide as substrate at 10 uM after 20 mins by Ellman's method
Sequence of Cholinesterase (Equus caballus) (P81908 whole entry): as above

[5] = Inhibition of amyloid beta (1-40) beta-sheet transition assessed as decrease in beta-sheet level after 7 days by CD spectroscopic analysis relative to control; conditions: concentration not given here
Summary of the method: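 Aβ1-40 (50 µM) in PBS with 10% ethanol, alone or with compound (10 or 50 µM), incubated at 37 °C without agitation. CD spectra 195–250 nm were recorded at room temperature in a 0.1 cm cell, with buffer/ethanol or inhibitor blank baseline subtracted. Absolute ellipticity at 215 nm was followed over time and expressed relative to the control plateau.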

[6] = Inhibition of amyloid beta (1-42) aggregation at 100 uM measured at 8 hrs and 24 hrs by thioflavin T fluorescence method
Summary of the method: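 Aβ1-42 (30 µM) in PBS/10% DMSO at 37 °C, alone or with compound at 100 µM. ThT fluorescence (ex 440, em 485 nm) read at 8 h and 24 h, reported in arbitrary units; mean ± SEM of three independent experiments.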

Acetylcholinesterase = Acetylcholinesterase (Electrophorus electricus, UniProt O42275); assay: Inhibition of electric eel AChE using acetylthiocholine iodide as substrate after 20 mins by Ellman's method; summary of the method: as §1
Sequence of Acetylcholinesterase (O42275 whole entry): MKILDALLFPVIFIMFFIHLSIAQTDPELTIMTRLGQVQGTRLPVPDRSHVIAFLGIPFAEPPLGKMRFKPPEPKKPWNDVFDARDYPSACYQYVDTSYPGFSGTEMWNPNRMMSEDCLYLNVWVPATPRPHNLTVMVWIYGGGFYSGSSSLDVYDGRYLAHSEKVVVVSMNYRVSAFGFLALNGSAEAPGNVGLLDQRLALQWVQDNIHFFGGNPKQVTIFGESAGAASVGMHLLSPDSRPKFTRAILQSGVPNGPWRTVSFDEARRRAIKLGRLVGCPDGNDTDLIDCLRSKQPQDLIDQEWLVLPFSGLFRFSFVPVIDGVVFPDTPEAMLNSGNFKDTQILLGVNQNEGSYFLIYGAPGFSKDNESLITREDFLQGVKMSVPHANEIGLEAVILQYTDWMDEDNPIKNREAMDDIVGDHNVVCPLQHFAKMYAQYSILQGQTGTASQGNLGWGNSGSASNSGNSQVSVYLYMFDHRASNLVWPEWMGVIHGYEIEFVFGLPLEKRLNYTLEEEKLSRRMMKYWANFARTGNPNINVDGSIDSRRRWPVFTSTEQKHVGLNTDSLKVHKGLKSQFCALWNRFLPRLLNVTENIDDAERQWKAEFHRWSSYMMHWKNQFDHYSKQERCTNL

[7] = Inhibition of amyloid beta (1-40) fibrillation assessed as isolated fibrillar aggregates formation at 10 uM after 7 days by TEM analysis
Summary of the method: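 Aβ1-40 (50 µM) in PBS/10% ethanol, with compound at 10 or 50 µM, incubated at 37 °C for up to 10 days. Aliquots taken at 7 days were applied to carbon-coated grids and negatively stained with 2% w/v uranyl acetate. Imaged by TEM at 60 kV and 39 000-fold magnification, compared with self-aggregating control.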

[8] = Aqueous solubility of the compound in PBS buffer; assay type: physicochemical
Summary of the method: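 Preliminary solubility in the incubation medium (PBS with up to 10% ethanol cosolvent) measured by UV spectroscopy; used to set the maximum soluble test concentration.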

Structure (SMILES)	inhibition [1] [%]	IC50 [2] [nM]	inhibition [3] [%]	inhibition [4] [%]	further results
CN(C)CCCN(C)c1cc2nc(-c3ccccc3)nn3c4ccccc4c(c1=O)c23	49	7600	–	–	IC50 (Cholinesterase): 4000 nM
O=c1cc2n(-c3ccccc3)nc(-c3ccccc3)nc-2cc1N1CCN(Cc2ccccc2)CC1	56	–	61	18	–
O=c1cc2n(-c3ccccc3)nc(-c3ccccc3)nc-2cc1Nc1ccccc1	57	–	13	9	–
CCN(CC)c1cc2nc(-c3ccccc3)nn(-c3ccccc3)c-2cc1=O	55	17000	–	19	–
O=c1cc2n(-c3ccccc3)nc(-c3ccccc3)nc-2cc1N1CCSCC1	42	–	62	0	–
CN(CCCCCCCCNc1cc2nc(-c3ccccc3)nn(-c3ccccc3)c-2cc1=O)Cc1ccccc1	45	21000	–	28	–
CN(c1ccccc1)c1cc2nc(-c3ccccc3)nn(-c3ccccc3)c-2cc1=O	57	–	51	11	–
CCN(CC)c1cc2nc(-c3ccccc3)nn3c4ccccc4c(c1=O)c23	46	1400	–	54	–
COc1cc2nc(-c3ccccc3)nn3c4ccccc4c(c1=O)c23	52	–	33	11	–
O=c1cc2n(-c3ccccc3)nc(-c3ccccc3)nc-2cc1Sc1ccccc1	49	–	42	6	–
CN(CCCCCN(C)c1cc2nc(-c3ccccc3)nn(-c3ccccc3)c-2cc1=O)Cc1ccccc1	–	1400	–	–	inhibition [5]: 40%; inhibition [6]: Active; IC50 (Acetylcholinesterase): 1500 nM; IC50 (Cholinesterase): 1900 nM; inhibition [7]: Active; solubility [8]: 10 µM (≈ 5.18 µg/mL)
CN(CCCCCCCCN(C)c1cc2nc(-c3ccccc3)nn(-c3ccccc3)c-2cc1=O)Cc1ccccc1	50	65000	–	–	IC50 (Cholinesterase): 310 nM
CN(CCCCCCCCNc1cc2nc(-c3ccccc3)nn3c4ccccc4c(c1=O)c23)Cc1ccccc1	46	–	60	25	–
CN(Cc1ccccc1)c1cc2nc(-c3ccccc3)nn3c4ccccc4c(c1=O)c23	53	4100	–	26	–
O=c1ccc2nc(-c3ccccc3)nn(-c3ccccc3)c-2c1	47	–	39	27	–
CCN(Cc1ccccc1)c1cc2nc(-c3ccccc3)nn(-c3ccccc3)c-2cc1=O	53	2100	–	13	–
CN(C)CCCN(C)c1cc2nc(-c3ccccc3)nn(-c3ccccc3)c-2cc1=O	46	–	45	18	–
CN(c1cc2nc(-c3ccccc3)nn(-c3ccccc3)c-2cc1=O)C1CCCCC1	55	4000	–	37	–
CN(CCCCCCCCN(C)c1cc2nc(-c3ccccc3)nn3c4ccccc4c(c1=O)c23)Cc1ccccc1	55	1400	–	–	inhibition [6]: Active; IC50 (Cholinesterase): 25 nM
